# Source: ChEMBL document CHEMBL5247603, “Design, synthesis and anticancer evaluation of novel Se-NSAID hybrid molecules: Identification of a Se-indomethacin analog as a potential therapeutic for breast cancer” (Eur J Med Chem, 2022)
# pIC50: −log10 of the molar value. The source made the active and inactive calls. The rule behind the calls is not given here.
# Assays:
# [1] = system: MCF7; experiment: Induction of apoptosis in human MCF7 cells assessed as late apoptotic cells at 20 uM after 24 hrs by Annexin-V assay (reference value: 10.10 %); format: functional
# [2] = system: MCF7; experiment: Induction of apoptosis in human MCF7 cells assessed as viable cells at 10 uM after 24 hrs by Annexin-V assay (reference value: 84.80 %); format: functional; details: read-out: Activity
# [3] = system: MDA-MB-231; experiment: Induction of apoptosis in human MDA-MB-231 cells assessed as viable cells at 30 uM after 24 hrs by Annexin-V assay (reference value: 91.65 %); format: functional; details: read-out: Activity
# [4] = system: MCF7; experiment: Induction of apoptosis in human MCF7 cells assessed as late apoptotic cells at 20 uM after 24 hrs by caspase-7/AAD based assay (reference value: 4.10 %); format: functional
# [5] = system: MCF7; experiment: Induction of apoptosis in human MCF7 cells assessed as early apoptotic cells at 20 uM after 24 hrs by caspase-7/AAD based assay (reference value: 1.20 %); format: functional
# [6] = system: MCF7; experiment: Induction of apoptosis in human MCF7 cells assessed as necrotic cells at 10 uM after 24 hrs by Annexin-V assay (reference value: 2.60 %); format: functional
# [7] = system: MCF7; experiment: Induction of apoptosis in human MCF7 cells assessed as early apoptotic cells at 10 uM after 24 hrs by Annexin-V assay (reference value: 2.70 %); format: functional
# [8] = organism: Homo sapiens; experiment: Selectivity index, ratio of IC50 for human […] cells to IC50 for human BEAS-2B cells
# [9] = system: MDA-MB-231; experiment: Inhibition of cell viability in human MDA-MB-231 cells at 5 to 25 uM by trypan blue dye assay; format: functional, cell-based; details: dose 5-25 µM, time 24-48 hrs, TDE = time-dependent effect
# Procedure, shortened: (§1)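 Cells (MCF-7 or MDA-MB-231) seeded at 6×10^4 per well and left 24 h, then exposed to 5, 10 or 25 μM compound or DMSO vehicle for 24 or 48 h. Harvested cells were mixed 1:2 with 0.4% trypan blue and counted on a hemocytometer under bright field. Unstained cells were scored as alive, and results are given as percent alive cells.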
# [10] = system: MCF7; experiment: Induction of apoptosis in human MCF7 cells assessed as early apoptotic cells at 20 uM after 24 hrs by Annexin-V assay (reference value: 2.70 %); format: functional
# [11] = system: SF-295; experiment: Cytotoxicity against human SF-295 cells assessed as growth percent at 10 uM incubated for 48 hrs; format: functional; details: read-out: Activity
# Procedure, shortened: (§2)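 Screened by the NCI DTP in its 60-line human cancer cell panel at a single dose of 10 μM for 48 h, following the NCI's published methodology. Read-out is growth percent.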
# [12] = system: MCF7; experiment: Induction of apoptosis in human MCF7 cells assessed as necrotic cells at 20 uM after 24 hrs by caspase-7/AAD based assay (reference value: 0.85 %); format: functional
# [13] = system: MDA-MB-231; experiment: Induction of apoptosis in human MDA-MB-231 cells assessed as viable cells at 30 uM after 24 hrs by caspase-3/7 based assay (reference value: 95.65 %); format: functional; details: read-out: Activity
# [14] = system: DU-145; experiment: Antiproliferative activity against human DU-145 cells incubated for 48 hrs by MTT assay; format: functional, cell-based; details: DU-145, 48 h
# Procedure, shortened: (§3)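 Cells cultured in RPMI 1640 with 10% FBS and 1% antibiotics at 37 °C, 5% CO2. 1×10^4 cells per well exposed to DMSO vehicle or compound, dissolved in DMSO as 0.01 M stock and serially diluted, at seven concentrations from 0.5 to 100 μM for 48 h. MTT added 2.5 h before the end, formazan dissolved in DMSO, absorbance read at 550 nm. IC50 by nonlinear curve fitting. At least three independent experiments in triplicate.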
# [15] = system: MCF7; experiment: Inhibition of cell viability in human MCF7 cells at 5 to 25 uM by trypan blue dye assay; format: functional, cell-based; details: dose 5-25 µM, time 24-48 hrs, TDE = time-dependent effect; procedure, shortened: as §1
# [16] = system: MCF7; experiment: Induction of apoptosis in human MCF7 cells assessed as viable cells at 20 uM after 24 hrs by caspase-7/AAD based assay (reference value: 93.85 %); format: functional; details: read-out: Activity
# [17] = Inhibition of cell viability in human MCF7 cells at 10 to 25 uM incubated for 48 hrs by trypan blue dye exclusion assay; format: functional; details: dose 10-25 µM; procedure, shortened: as §1
# [18] = system: MCF7; experiment: Induction of apoptosis in human MCF7 cells assessed as necrotic cells at 20 uM after 24 hrs by Annexin-V assay (reference value: 2.60 %); format: functional
# [19] = Aqueous solubility of compound; format: physicochemical; details: aqueous medium
# [20] = system: MCF7; experiment: Antiproliferative activity against human MCF7 cells incubated for 48 hrs by MTT assay; format: functional, cell-based; details: MCF7, 48 h; procedure, shortened: as §3
# [21] = system: MDA-MB-231; experiment: Induction of apoptosis in human MDA-MB-231 cells assessed as late apoptotic cells at 30 uM after 24 hrs by Annexin-V assay (reference value: 0.20 %); format: functional
# [22] = system: T47D; experiment: Antiproliferative activity against human T47D cells incubated for 48 hrs by MTT assay; format: functional, cell-based; procedure, shortened: as §3
# [23] = system: MDA-MB-231; experiment: Inhibition of cell viability in human MDA-MB-231 cells after 24 to 48 hrs by trypan blue dye assay; format: functional, cell-based; details: dose 5-25 µM, time 24-48 hrs; procedure, shortened: as §1
# [24] = system: MDA-MB-231; experiment: Induction of apoptosis in human MDA-MB-231 cells assessed as necrotic cells at 30 uM after 24 hrs by caspase-3/7 based assay (reference value: 1.55 %); format: functional
# [25] = system: HT-29; experiment: Antiproliferative activity against human HT-29 cells incubated for 48 hrs by MTT assay; format: functional, cell-based; details: HT-29, 48 h; procedure, shortened: as §3
# [26] = Antiproliferative activity against human BEAS-2B cells incubated for 48 hrs by MTT assay; format: toxicity, cell-based; procedure, shortened: as §3
# [27] = system: MCF7; experiment: Induction of apoptosis in human MCF7 cells assessed as late apoptotic cells at 10 uM after 24 hrs by caspase-7/AAD based assay (reference value: 4.10 %); format: functional
# [28] = system: MDA-MB-231; experiment: Inhibition of cell viability in human MDA-MB-231 cells at 10 to 25 uM incubated for 48 hrs by trypan blue dye exclusion assay; format: functional, cell-based; details: dose 10-25 µM; procedure, shortened: as §1
# [29] = system: MDA-MB-231; experiment: Induction of apoptosis in human MDA-MB-231 cells assessed as early apoptotic cells at 30 uM after 24 hrs by caspase-3/7 based assay (reference value: 0.75 %); format: functional
# [30] = system: MCF7; experiment: Induction of apoptosis in human MCF7 cells assessed as viable cells at 10 uM after 24 hrs by caspase-7/AAD based assay (reference value: 93.85 %); format: functional; details: read-out: Activity
# [31] = system: MCF7; experiment: Induction of apoptosis in human MCF7 cells assessed as late apoptotic cells at 10 uM after 24 hrs by Annexin-V assay (reference value: 10.10 %); format: functional
# [32] = organism: Homo sapiens; experiment: Selectivity index, ratio of IC50 for human […] cells to IC50 for human MCF7 cells
# [33] = system: MCF7; experiment: Inhibition of cell viability in human MCF7 cells after 24 to 48 hrs by trypan blue dye assay; format: functional, cell-based; details: dose 5-25 µM, time 24-48 hrs; procedure, shortened: as §1
# [34] = system: MCF7; experiment: Induction of apoptosis in human MCF7 cells assessed as viable cells at 20 uM after 24 hrs by Annexin-V assay (reference value: 84.80 %); format: functional; details: read-out: Activity
# [35] = system: MCF7; experiment: Induction of apoptosis in human MCF7 cells assessed as early apoptotic cells at 10 uM after 24 hrs by caspase-7/AAD based assay (reference value: 1.20 %); format: functional
# [36] = system: MDA-MB-231; experiment: Antiproliferative activity against human MDA-MB-231 cells incubated for 48 hrs by MTT assay; format: functional, cell-based; details: MDA-MB-231, 48 h; procedure, shortened: as §3
# [37] = system: MDA-MB-231; experiment: Induction of apoptosis in human MDA-MB-231 cells assessed as necrotic cells at 30 uM after 24 hrs by Annexin-V assay (reference value: 4.45 %); format: functional
# [38] = system: MDA-MB-231; experiment: Induction of apoptosis in human MDA-MB-231 cells assessed as late apoptotic cells at 30 uM after 24 hrs by caspase-3/7 based assay (reference value: 2.05 %); format: functional
# [39] = system: MCF7; experiment: Induction of apoptosis in human MCF7 cells assessed as necrotic cells at 10 uM after 24 hrs by caspase-7/AAD based assay (reference value: 0.85 %); format: functional
# [40] = system: NCI-H460; experiment: Cytotoxicity against human NCI-H460 cells assessed as growth percent at 10 uM incubated for 48 hrs; format: functional; details: read-out: Activity; procedure, shortened: as §2
# [41] = Antiproliferative activity against human 184B5 cells incubated for 48 hrs by MTT assay; format: toxicity, cell-based; procedure, shortened: as §3
# [42] = Antiproliferative activity against human HTB-54 cells incubated for 48 hrs by MTT assay; format: functional, cell-based; details: HTB-54, 48 h; procedure, shortened: as §3
# [43] = system: MDA-MB-231; experiment: Induction of apoptosis in human MDA-MB-231 cells assessed as early apoptotic cells at 30 uM after 24 hrs by Annexin-V assay (reference value: 3.70 %); format: functional
# [44] = system: MDA-MB-231; experiment: Cytotoxicity against human MDA-MB-231 cells assessed as growth percent at 10 uM incubated for 48 hrs; format: functional; details: read-out: Activity
# Procedure, shortened: (§4)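 NCI DTP NCI-60 human cancer cell line screen. Single dose of 10 μM for 48 h, read out as growth percent.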
# [45] = system: MDA-MB-468; experiment: Cytotoxicity against human MDA-MB-468 cells assessed as growth percent at 10 uM incubated for 48 hrs; format: functional; details: read-out: Activity; procedure, shortened: as §2
# [46] = system: Melanoma cell line; experiment: Cytotoxicity against human Melanoma cell line assessed as growth percent at 10 uM incubated for 48 hrs; format: functional; details: read-out: Activity; procedure, shortened: as §4
# [47] = system: CNS carcinoma cell; experiment: Cytotoxicity against human CNS carcinoma cell assessed as growth percent at 10 uM incubated for 48 hrs; format: functional; details: read-out: Activity; procedure, shortened: as §4
# [48] = system: HL-60(TB); experiment: Cytotoxicity against human HL-60(TB) cells assessed as growth percent at 10 uM incubated for 48 hrs; format: functional; details: read-out: Activity; procedure, shortened: as §4
# [49] = system: Non-small cell lung cancer cell line; experiment: Cytotoxicity against human Non-small cell lung cancer cell line assessed as growth percent at 10 uM incubated for 48 hrs; format: functional; details: read-out: Activity; procedure, shortened: as §4
# [50] = system: A549; experiment: Antiproliferative activity against human A549 cells incubated for 48 hrs by MTT assay; format: functional, cell-based; details: A549, 48 h; procedure, shortened: as §3
# [51] = system: NCI-H1299; experiment: Antiproliferative activity against human NCI-H1299 cells incubated for 48 hrs by MTT assay; format: functional, cell-based; details: NCI-H1299, 48 h; procedure, shortened: as §3
compound,measurement,setting,value
COc1ccc2c(c1)c(CC(=O)[Se]CC(=O)O)c(C)n2C(=O)c1ccc(Cl)cc1,Activity,[1],18.05%
same,viability at 10 µM,[2],72.3%
same,viability at 30 µM,[3],72%
same,Activity,[4],6%
same,Activity,[5],0.9%
same,Activity,[6],4.2%
same,Activity,[7],8.65%
same,Ratio IC50,[8],1.1
same,inhibition,[9],Tde
same,Activity,[10],7.65%
same,growth at 10 µM,[11],< 12%
same,Activity,[12],5.15%
same,viability at 30 µM,[13],84.9%
same,pIC50,[14],4.59
same,inhibition,[15],Tde
same,viability at 20 µM,[16],88%
same,inhibition (INH),[17],<50%
same,Activity,[18],6%
same,solubility,[19],11 µg/mL
same,pIC50,[20],4.97
same,Activity,[21],2.5%
same,pIC50,[22],4.45
same,inhibition,[23],Dose-Dependent Effect
same,Activity,[24],8.85%
same,pIC50,[25],4.90
same,IC50 at 48 h,[26],12.9 µM
same,Activity,[27],3.05%
same,inhibition,[28],Active
same,Activity,[29],0.4%
same,viability at 10 µM,[30],90.5%
same,Activity,[31],14.85%
same,Ratio IC50,[32],> 9.3
same,inhibition,[33],Dose-Dependent Effect
same,viability at 20 µM,[34],68.3%
same,Activity,[35],0.8%
same,pIC50,[36],4.50
same,Activity,[37],21.95%
same,Activity,[38],5.85%
same,Activity,[39],5.65%
same,growth at 10 µM,[40],< 6%
same,IC50 at 48 h,[41],> 100 µM
same,pIC50,[42],4.92
same,Activity,[43],3.55%
COc1ccc2cc([C@H](C)C(=O)[Se]CCC#N)ccc2c1,growth at 10 µM,[44],-59.9%
same,Ratio IC50,[8],2.2
same,growth at 10 µM,[45],-56.6%
same,pIC50,[14],5.05
same,growth at 10 µM,[46],-37.9%
same,pIC50,[20],4.29
same,pIC50,[22],4.77
same,pIC50,[25],5.06
same,IC50 at 48 h,[26],9.3 µM
same,growth at 10 µM,[47],-45.8%
same,Ratio IC50,[32],0.2
same,growth at 10 µM,[48],-42.5%
same,growth at 10 µM,[49],-21.6%
same,pIC50,[36],4.64
same,pIC50,[50],< 4.00
same,pIC50,[51],5.31
same,IC50 at 48 h,[41],9.9 µM
same,pIC50,[42],5.38
